From ChEMBL document CHEMBL1124266, “Stereoelectronic factors influencing the biological activity and DNA interaction of synthetic antitumor agents modeled on CC-1065” (J Med Chem, 1988) come the findings set out here.

SMILES strings stand for the structures. Activity calls are given as the source filed them. No cut-off for these calls is given here.

Data set [1] can be described thus: Pseudo-first order rate constant at pH 3 followed spectrophotometrically; Stable. The class given is ADME.
The subject of the next data set is Nucleic Acid. In words: Induced circular dichroism (ICD), expressed as molar ellipticity, in the presence of calf-thymus DNA. The settings on record: Bos taurus. The class given is functional. A digest of the protocol: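 Drug stock (1–4 mg/mL in DMA, DMF or DMSO) injected into calf-thymus DNA (11 × 10⁻⁵ M) in 0.01 M phosphate buffer pH 7.2. Final drug 0.85 × 10⁻⁵ M, base-to-drug ratio 13. Stood 24 h at room temperature before CD spectrum. Value is molar ellipticity at long-wavelength maximum, ca. 350 nm.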
On the technique in general: CD spectra are sensitive to the conformation of chiral molecules.

For a further data set, the system named is L1210. In words: In vitro concentration required to inhibit 50% growth of murine L1210 leukemia cells. The class given is functional. To be noted: Mus musculus, read-out: ID50 (the source's name). The procedure, abridged:
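Mouse L1210 leukemia cells in RPMI 1634 with 5% fetal calf serum, 0.075% sodium bicarbonate, penicillin 0.1 mg/mL and streptomycin 50 μg/mL. Drug aliquots added to tubes, then cells at approximately 5 × 10³ cells/mL. Incubation 37 °C for 3 days; cell number by Coulter counter. ID₅₀ = nM concentration giving 50% growth inhibition.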

Data set [2] has as its system P388. In words: In vivo % increase in life span of treated animals (OD) over that of control mice bearing tumor, determined against P388 leukemia cells; NA=no activity(<20% ILS). The class given is functional, organism-based. The settings on record: Mus musculus. The procedure, abridged:
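P388 leukemia kept by serial passage in female DBA/2 mice. Male BDF1 mice were given 10^6 cells ip on day 0. Drug was given ip on days 1, 5 and 9 in 2% DMA/10% Emulphor 620-P/water, with six mice per group. Optimum dose was in mg/kg per day. %ILS came from the median day of death versus untreated tumor-bearing controls. Mice alive at 30 days were counted as cured.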

In data set [3] the test system is P388. The data set can be described thus: In vivo optimum dose given on days 1, 5, and 9 to mice implanted intraperitoneally with P388 leukemia cells. The class given is functional, Mus musculus. A digest of the protocol:
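P388 cells (10⁶/mouse) implanted ip into male BDF1 mice on day 0. Dosing ip on days 1, 5 and 9 in 2% DMA/10% Emulphor 620-P/water vehicle. Six mice per group. Optimum dose given in mg/kg per day, judged by increase in median life span.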

Data set [4] in a line: Lipophilic/hydrophilic partitioning (RP-TLC). The class given is ADME. To be noted: 2:1 DMF-saline. A digest of the protocol: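 Reverse-phase TLC developed in 2:1 DMF–saline (0.9% NaCl). Plates scanned at 350 nm. R_f values averaged from two to four determinations.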

In the case of `Cc1c[nH]c2c1C13CC1CN=C3C=C2O` (stereo unspecified), the k entry in data set [1] is reported as “Stable”. Also, the ICD with Nucleic Acid is 0. In the data set with L1210, the IC50 came to 900 nM. Further, the ILS entry with P388 [2] was “inactive”. This compound showed an OD in the data set with P388 [3] of 10 mg/kg/day. This compound showed a Rf in data set [4] of 0.87.
